The species named for series [1] is Rattus norvegicus. In words: The compound was tested for the plasma binding in rat. It counts as ADME, organism-based.
Series [2] is described as follows: Plasma protein binding (human). The series is classed as ADME, cell-free. The method in brief:
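Test substance (0.02 mL) was added to 1.0 mL of heparinized fresh human plasma and incubated about 15 min. Duplicate samples were passed through Sephadex G-25 desalting columns by centrifugation. Eluate and gel were γ-counted for 1 min or to 1% σ error. % bound = net cpm eluate / net cpm (eluate + gel) × 100.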

In series [3] the test system is Rattus norvegicus. In words: Biodistribution of compound in rat blood after 5 min of administration. It counts as ADME, organism-based. The settings on record: in vivo. The method in brief: (§1)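 Female Sprague-Dawley rats (150–200 g) received the complex in normal saline (~12.5 μCi/mL) through a lateral tail vein at ~25 μCi/kg. Rats were killed by cervical dislocation 5 min after injection. Tissues were washed with saline, blotted, weighed and γ-counted to give percent injected dose/g tissue.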

In series [4] the test system is Rattus norvegicus. In words: Biodistribution of compound in rat heart after 5 min of administration. It counts as ADME, organism-based. The settings on record: in vivo. The method in brief:
as §1

Series [5] relates to Rattus norvegicus. Kind of series: Biodistribution of compound in rat kidney after 5 min of administration. The series is classed as ADME, organism-based. The following applies: in vivo. An outline of the steps:
as §1

The subject of series [6] is Rattus norvegicus. In words: Biodistribution of compound in rat lung after 5 min of administration. It counts as ADME, organism-based. The following applies: in vivo. An outline of the steps: as §1
The nature of series [7]: (§2) Biodistribution of compound in rat muscle after 5 min of administration. It counts as ADME, organism-based, Muscle tissue. The following applies: in vivo. The method in brief:
as §1

In series [8] the test system is Rattus norvegicus. Kind of series: Biodistribution of compound in rat brain after 5 min of administration. The series is classed as ADME, organism-based. The following applies: in vivo.
Series [9] deals with Rattus norvegicus. In words: Biodistribution of compound in rat liver after 5 min of administration. The series is classed as ADME, organism-based. The following applies: in vivo. An outline of the steps:
as §1

Series [10] relates to Rattus norvegicus. The series is described as §2. The following applies: in vivo. The series is classed as ADME, organism-based, Muscle tissue. An outline of the steps: as §1

For the substance BIS(DODECAHYDROTRIPHENYLENE) TECHNETIUM, the Plasma binding in the series filed under Rattus norvegicus [1] is reported as 34%; in [2], 84%. Further, the Dose/g amounted to 0.16% with Rattus norvegicus [3]; 2.6% with Rattus norvegicus [4]; 12% in the series on Rattus norvegicus [5]; 1% in the series with Rattus norvegicus [6]; 0.55% in series [7]; 0.02% in the series with Rattus norvegicus [8]. In the series on Rattus norvegicus [9], this substance registered a Dose/g of 1%.
Consider BIS(HEXAETHYLBENZENE) TECHNETIUM, for which the Plasma binding in the series filed under Rattus norvegicus [1] turned out to be 50%; in series [2], 84%. The Dose/g is 0.4% in the series on Rattus norvegicus [3]; 1.3% in the series with Rattus norvegicus [4]; 10% with Rattus norvegicus [5]; 5.7% in the series with Rattus norvegicus [6]; 0.33% in [7]; 0.06% in the series with Rattus norvegicus [8]. The Dose/g in the series with Rattus norvegicus [9] is 8.4%.
As to BIS(HEXAMETHYLBENZENE)TECHNETIUM, the Plasma binding in the series filed under Rattus norvegicus [1] was 57%; in series [2], 72%. Moreover, the Dose/g amounted to 0.16% in the series with Rattus norvegicus [3]; 3% with Rattus norvegicus [4]; 6.2% in the series with Rattus norvegicus [5]; 1.2% in the series on Rattus norvegicus [6]; 0.55% in series [7]; 0.03% in the series on Rattus norvegicus [8]. In the series with Rattus norvegicus [9], this substance had a Dose/g of 0.79%.
As for BIS(INDAN)TECHNETIUM, the Plasma binding amounted to 6.8% in the series filed under Rattus norvegicus [1] and 17% in [2]. Also, the Dose/g with Rattus norvegicus [3] was 0.077%; in the series with Rattus norvegicus [4], 1.1%; in the series with Rattus norvegicus [5] it was 11%; in the series on Rattus norvegicus [6], 0.98%; with Rattus norvegicus [10] it was 0.23%; in the series with Rattus norvegicus [9], 1.7%.
With BIS(PENTAMETHYLBENZENE) TECHNETIUM, the values for the Plasma binding (in the series listed under Rattus norvegicus [1]; in series [2]) were 57% and 55%, respectively. Also, the Dose/g in the series on Rattus norvegicus [3] was determined as 0.14%; in the series on Rattus norvegicus [4], 3.5%; in the series on Rattus norvegicus [5], 5.5%; in the series on Rattus norvegicus [6], 1.6%; in [7], 0.66%; with Rattus norvegicus [8], 0.02%. Besides, the Dose/g in the series on Rattus norvegicus [9] is recorded as 0.45%.
As to BIS(TETRAHYDROACENAPHTHENE) TECHNETIUM, the Plasma binding in the series listed under Rattus norvegicus [1] worked out at 27%; in [2], 90%. Besides, the Dose/g came out at 0.23% in the series on Rattus norvegicus [3]; 4% in the series with Rattus norvegicus [4]; 6% with Rattus norvegicus [5]; 1.4% with Rattus norvegicus [6]; 0.82% with Rattus norvegicus [10]; 0.45% with Rattus norvegicus [9].
Regarding BIS(TRINDAN) TECHNETIUM, the Plasma binding in the series filed under Rattus norvegicus [1] is on record as 23%; in [2] it was 27%. Further, the Dose/g with Rattus norvegicus [3] stood at 0.09%; in the series with Rattus norvegicus [4], 1.5%; with Rattus norvegicus [5], 9.3%; in the series with Rattus norvegicus [6], 1%; in series [7] it was 0.49%; in the series on Rattus norvegicus [8], 0.02%. Further, the Dose/g in the series with Rattus norvegicus [9] is 1%.
As for “Bis(1,1,4,6,7-pentamethylindane)technetium”, the Plasma binding is 81% in the series filed under Rattus norvegicus [1] and 95% in [2]. Also, the Dose/g is given as 0.49% in the series on Rattus norvegicus [3]; 3.3% in the series on Rattus norvegicus [4]; 5% in the series with Rattus norvegicus [5]; 2.5% with Rattus norvegicus [6]; 0.56% in series [7]; 0.06% in the series on Rattus norvegicus [8]. Also, the Dose/g in the series with Rattus norvegicus [9] was found to be 1.2%.
With “Bis(1,1,4,6-tetramethylindane)technetium”, the Plasma binding in the series filed under Rattus norvegicus [1] is 75%; in series [2] it was 94%. Also, the Dose/g in the series on Rattus norvegicus [3] was 0.35%; in the series on Rattus norvegicus [4] it was 3.4%; in the series on Rattus norvegicus [5], 6.4%; in the series on Rattus norvegicus [6], 1.5%; in [7] it was 0.66%; with Rattus norvegicus [8], 0.04%. Also, the Dose/g in the series with Rattus norvegicus [9] came out at 0.73%.
Regarding “Bis(1,2,3,4,5,6,7,8-octahydroanthracene)technetium”, the Plasma binding in the series listed under Rattus norvegicus [1] was found to be 32%; in series [2], 35%. Besides, the Dose/g is on record as 0.16% in the series with Rattus norvegicus [3]; 1.8% in the series on Rattus norvegicus [4]; 9.1% in the series on Rattus norvegicus [5]; 0.9% with Rattus norvegicus [6]; 0.48% in series [7]; 0.02% in the series on Rattus norvegicus [8]. In addition, the Dose/g in the series on Rattus norvegicus [9] stood at 0.79%.
Consider “Bis(1,2,4,5-tetramethylbenzene)technetium”, for which the Plasma binding in the series filed under Rattus norvegicus [1] was found to be 18%; in [2], 42%. Besides, the Dose/g is 0.28% with Rattus norvegicus [3]; 2.3% with Rattus norvegicus [4]; 9.8% with Rattus norvegicus [5]; 1.3% in the series with Rattus norvegicus [6]; 0.72% in series [7]; 0.02% with Rattus norvegicus [8]. The Dose/g in the series with Rattus norvegicus [9] turned out to be 0.9%.
As to Bis(1,2-diethylbenzene)technetium, the Plasma binding in the series listed under Rattus norvegicus [1] was found to be 21%; in series [2], 84%. Also, the Dose/g is recorded as 0.1% in the series on Rattus norvegicus [3]; 3% in the series on Rattus norvegicus [4]; 7.8% with Rattus norvegicus [5]; 1.3% in the series with Rattus norvegicus [6]; 0.58% in series [7]; 0.03% in the series on Rattus norvegicus [8]. In addition, in the series on Rattus norvegicus [9], the Dose/g is given as 0.62%.
In the case of “Bis(1,3,5-tri-tert-butylbenzene)technetium”, the Plasma binding was found to be 60% in the series listed under Rattus norvegicus [1] and 81% in series [2]. Besides, the Dose/g is given as 0.49% in the series with Rattus norvegicus [3]; 1% in the series on Rattus norvegicus [4]; 8% with Rattus norvegicus [5]; 1.3% in the series on Rattus norvegicus [6]; 0.38% in series [7]; 0.04% in the series with Rattus norvegicus [8]. In the series on Rattus norvegicus [9], this substance had a Dose/g of 2%.
On to Bis(1,3,5-triethylbenzene)technetium, for which the values for the Plasma binding (in the series listed under Rattus norvegicus [1]; in series [2]) were 48% and 83%, respectively. Further, the Dose/g in the series with Rattus norvegicus [3] turned out to be 0.24%; in the series on Rattus norvegicus [4] it was 2.8%; in the series on Rattus norvegicus [5], 7.3%; in the series on Rattus norvegicus [6], 1.1%; in [7], 0.63%; in the series on Rattus norvegicus [8] it was 0.04%. The Dose/g with Rattus norvegicus [9] stood at 1.4%.
Consider Bis(1,3-diethylbenzene)technetium, for which the Plasma binding in the series listed under Rattus norvegicus [1] amounted to 19%; in [2], 64%. Besides, the Dose/g in the series on Rattus norvegicus [3] was 0.09%; in the series on Rattus norvegicus [4], 2.8%; in the series on Rattus norvegicus [5], 5.1%; in the series on Rattus norvegicus [6] it was 1.2%; in series [7], 0.64%; in the series with Rattus norvegicus [8], 0.03%. Moreover, the Dose/g in the series with Rattus norvegicus [9] came to 0.46%.
For Bis(1,4-diethylbenzene)technetium, the Plasma binding in the series filed under Rattus norvegicus [1] stood at 16%; in [2], 60%. Moreover, the Dose/g was 0.13% in the series with Rattus norvegicus [3]; 3.8% in the series on Rattus norvegicus [4]; 5.4% with Rattus norvegicus [5]; 1.4% with Rattus norvegicus [6]; 0.66% in [7]; 0.03% in the series on Rattus norvegicus [8]. The same substance registered a Dose/g with Rattus norvegicus [9] of 0.58%.
Take Bis(4,6-dimethylindane)technetium: the Plasma binding in the series filed under Rattus norvegicus [1] is on record as 54%; in [2], 57%. Also, the Dose/g in the series with Rattus norvegicus [3] turned out to be 0.12%; with Rattus norvegicus [4], 3.6%; with Rattus norvegicus [5], 8.4%; in the series on Rattus norvegicus [6], 1.4%; in series [7] it was 0.42%; with Rattus norvegicus [8] it was 0.03%. In addition, the Dose/g in the series on Rattus norvegicus [9] amounted to 0.66%.

These data come from ChEMBL document CHEMBL1125797, “Synthesis, characterization and myocardial uptake of cationic bis(arene)technetium(I) complexes” (J Med Chem, 1991).
